The source made the active and inactive calls. The calls are words filed in the database; no cut-off is given here.
How the values were obtained:
[1] = Protection against cisplatin-induced cell death in neonatal mouse HEI-OC1 cells assessed as reduction in caspase-3/7 activity; format: functional
CDK2/Cyclin A2 = CDK2/Cyclin A2 (Homo sapiens, UniProt P24941); experiment: Inhibition of C-terminal His6-tagged human full length CDK2/N-terminal GST-tagged human full length Cyclin A using histone H1 and [gamma-32P]-ATP incubated for 30 mins by phosphorimage based assay; format: protein-complex assay
Spiral organ of cochlea [2] = experiment: Protection against cisplatin-induced toxicity in P3 mouse cochlear explants assessed as increase in outer hair cell count at 150 nM incubated for 24 hrs by phalloidin staining based confocal microscopy; format: functional, tissue-based
How it was run: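 P3 FVB mouse cochleae were cultured on filters in DMEM with 1% FBS and 50 μg/mL ampicillin, 37 °C, 5% CO2, for 1 d. They were pretreated with compound 1 h, then given cisplatin 150 μM plus compound for 1 d. Fixed in 4% PFA, phalloidin-stained, confocal imaged. OHCs counted per 160 μm; medium-only = full protection, cisplatin-only = none.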

Spiral organ of cochlea [3] = experiment: Protection against cisplatin-induced toxicity in P3 mouse cochlear explants assessed as increase in outer hair cell count incubated for 24 hrs by phalloidin staining based confocal microscopy; format: functional, tissue-based
[4] = Mus musculus, HEI-OC1, read-out: EC50

Compound | EC50 [1, 4] [µM] | EC50 [1] | also measured
CCn1cc(NC(=O)c2ccc(COCC(F)(F)F)cc2)c(C(=O)NCC(C)C)n1 | 6.75 | – | IC50 (CDK2/Cyclin A2): > 10 µM
Cc1[nH]nc(C(N)=O)c1NC(=O)C(C)NC(=O)c1ccc(Cl)cc1 (configuration not stated) | – | Not Active | –
CC(C)CNC(=O)c1c(NC(=O)c2ccc(COCC(F)(F)C(F)F)cc2)cnn1C | – | Not Active | –
NS(=O)(=O)c1ccc(CNc2nccc(-c3ccccn3)n2)cc1 | – | Not Active | –
NS(=O)(=O)c1ccc(CCNc2nccc(-c3ccccn3)n2)cc1 | – | Not Active | –
Cc1[nH]nc(C(N)=O)c1NC(=O)c1cc(F)cc(Br)c1 | – | Not Active | –
CCCNC(=O)c1c(NC(=O)c2ccccc2Cl)cnn1C | – | Not Active | –
c1ccc(Nc2nccc(-c3ccccn3)n2)cc1 | – | Not Active | –
Cn1ncc(NC(=O)c2ccc(Cl)cc2Cl)c1C(=O)NCc1ccco1 | – | Not Active | –
CCCNC(=O)c1c(NC(=O)c2ccc(Cl)cc2Cl)cnn1C | – | Not Active | –
O=C(NCC1CC1)c1n[nH]cc1NC(=O)c1c(F)cccc1F | 0.044 | – | Activity (Spiral organ of cochlea [2]): inactive
Cc1nc(-c2ccnc(N)n2)cn1Cc1c(Cl)cccc1Cl | – | Not Active | –
CCn1cc(NC(=O)c2ccccc2Cl)c(C(=O)NCC(C)C)n1 | – | Not Active | –
Cn1cc(NC(=O)c2c(Cl)cccc2Cl)c(C(=O)NC2CCN(C(=O)c3c(Cl)cccc3Cl)CC2)n1 | > 49.4 | – | IC50 (CDK2/Cyclin A2): > 10 µM
CC[C@H](CO)Nc1nc(NCc2ccccc2O)c2ncn(C(C)C)c2n1 [OLOMOUCINE II] | 0.595 | – | EC50 (Spiral organ of cochlea [3]): 3 µM
N#Cc1ccc2c(c1)/C(=C1/C=CC(CN3CCOCC3)=CN1)C(=O)N2 | 3.63 | – | EC50 (Spiral organ of cochlea [3]): 15 µM
Cn1ncc(NC(=O)c2ccccc2Cl)c1C(=O)N1CCCCC1 | – | Not Active | –
Cc1[nH]nc(C(N)=O)c1NC(=O)c1cc(F)c(F)c(F)c1 | – | Not Active | –
COc1ccc2c(c1)/C(=C/c1cnc[nH]1)C(=O)N2 [SU-9516] | 1.59 | – | EC50 (Spiral organ of cochlea [3]): 6 µM
Cc1[nH]nc(C(N)=O)c1NC(=O)c1ccc(OCC2CC2)cc1 | – | Not Active | –
CN(Cc1nccn1Cc1ccccc1)c1nccc(-c2ccccn2)n1 | – | Not Active | –
Cc1ccc(-c2ccnc(NCC(C)n3nc(C)cc3C)n2)c(C)n1 (configuration not stated) | – | Not Active | –
N[C@H]1CC[C@H](NC(=O)c2n[nH]cc2NC(=O)c2c(F)cccc2F)CC1 | > 33.5 | – | –
Cc1cc(Br)ccc1C(=O)Nc1c(C(N)=O)n[nH]c1C | – | Not Active | –
O=C(NC1CCNCC1)c1n[nH]cc1NC(=O)c1c(F)cc(F)cc1F | > 30.9 | – | –
COc1cccc(F)c1C(=O)Nc1c[nH]nc1C(=O)NC1CCNCC1 | > 37.2 | – | –
